From ChEMBL document CHEMBL4145524, “Chemoenzymatically synthesized GM3 analogues as potential therapeutic agents to recover nervous functionality after injury by inducing neurite outgrowth” (2018)
Calls of active or inactive are those of the source. No cut-off for these calls is given here.

Tests used:
PC-12 [1] = assay: Induction of neuritogenesis in rat PC12 cells assessed as neurite bearing cells at 10 uM after 72 hrs by inverted microscopic analysis relative to control; format: functional
Summary of the method: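 PC12 cells (ATCC; grown in DMEM, 10% heat-inactivated horse serum, 5% FBS, 37 °C, 5% CO2) seeded at 2×10^4/well on poly-L-lysine, attached 24 h, then 24 h in low-serum DMEM (1% horse serum, 0.5% FBS). Compound at 10 μM for 72 h, no NGF. Score cells with at least one neurite ≥2× cell-body diameter, ≥200 cells/sample; mean ± S.D., ≥3 repeats.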

PC-12 [2] = assay: Induction of neuritogenesis in NGF-induced rat PC12 cells assessed as neurite bearing cells at 10 uM cotreated with 25 ng/ml NGF after 72 hrs by inverted microscopic analysis relative to control; format: functional
Summary of the method: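 PC12 cells plated on poly-L-lysine-coated wells at 2×10^4/well, switched to DMEM with 1% horse serum and 0.5% FBS for 24 h, then given compound together with NGF 25 ng/ml for 72 h. Inverted microscopy. Percentage of cells bearing at least one neurite twice the cell-body diameter, over ≥200 cells per sample; mean ± S.D., at least three experiments.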

SMILES | Activity (PC-12 [1]) | Activity (PC-12 [2])
CCCCCCCCCCCCC/C=C/[C@@H](O)[C@H](CO[C@@H]1O[C@H](CO)[C@H](O)[C@H](O[C@]2(C(=O)O)C[C@H](O)[C@@H](NC(C)=O)[C@H]([C@@H](O)[C@H](O)CO)O2)[C@H]1O)NC(=O)CCCCCCCCCCCCCCCCC | inactive | inactive
CCCCCCCCCCCCC/C=C/[C@@H](O)[C@@H](N)CO[C@@H]1O[C@H](CO[C@]2(C(=O)O)C[C@H](O)[C@@H](NC(C)=O)[C@H]([C@@H](O)[C@H](O)CO)O2)[C@@H](O)[C@H](O)[C@H]1O | 26% | >30%
CCCCCCCCCCCCC/C=C/[C@@H](O)[C@@H](N)CO[C@@H]1O[C@H](CO)[C@H](O)[C@H](O[C@]2(C(=O)O)C[C@H](O)[C@@H](NC(C)=O)[C@H]([C@@H](O)[C@H](O)CO)O2)[C@H]1O | 6% | Active
CCCCCCCCCCCCC/C=C/[C@@H](O)[C@H](CO[C@@H]1O[C@H](CO[C@]2(C(=O)O)C[C@H](O)[C@@H](NC(C)=O)[C@H]([C@@H](O)[C@H](O)CO)O2)[C@H](O)[C@H](O)[C@H]1O)NC(=O)CCCCCCCCCCCCCCCCC | inactive | inactive
CCCCCCCCCCCCC/C=C/[C@@H](O)[C@H](CO[C@@H]1O[C@H](CO)[C@@H](O[C@@H]2O[C@H](CO)[C@H](O)[C@H](O[C@]3(C(=O)O)C[C@H](O)[C@@H](NC(=O)CCl)[C@H]([C@@H](O)[C@H](O)CO)O3)[C@H]2O)[C@H](O)[C@H]1O)NC(=O)CCCCCCCCCCCCCCCCC | 8% | inactive
CCCCCCCCCCCCC/C=C/[C@@H](O)[C@@H](N)CO[C@@H]1O[C@H](CO[C@]2(C(=O)O)C[C@H](O)[C@@H](NC(C)=O)[C@H]([C@@H](O)[C@H](O)CO)O2)[C@H](O)[C@H](O)[C@H]1O | 9% | inactive
CCCCCCCCCCCCC/C=C/[C@@H](O)[C@H](CO[C@@H]1O[C@H](CO[C@]2(C(=O)O)C[C@H](O)[C@@H](NC(C)=O)[C@H]([C@@H](O)[C@H](O)CO)O2)[C@@H](O)[C@H](O)[C@H]1O)NC(=O)CCCCCCCCCCCCCCCCC | inactive | inactive
